≈ marks a conversion by molar mass, not a printed value. Calls of active or inactive are those of the source. No cut-off for these calls is given here.
How the values were obtained:
[1] = Half life in CD1 mouse plasma by UPLC-MS analysis; type: ADME, cell-free
Procedure, shortened: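 Half-life in mouse plasma measured at 37 °C.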

BJ = test: Cytotoxicity against human BJ cells after 72 hrs by alamar blue assay; type: cell-based
[2] = Chemical stability in dimethyl sulfoxide at pH 7.4 after 14 days; type: physicochemical; details: buffer, pH 7.4, 336 h
Procedure, shortened: (§1)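 DMSO stability followed over 14 days for non-metabolic degradation.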

[3] = Permeability of the compound assessed as ratio of compound in acceptor chamber to amount of compound in donor chamber at pH 5 by PAMPA assay; type: ADME
[4] = Permeability of the compound assessed as ratio of compound in acceptor chamber to amount of compound in donor chamber at pH 7.4 by PAMPA assay; type: ADME
HepG2 = test: Cytotoxicity against human HepG2 cells after 72 hrs by alamar blue assay; type: cell-based; details: hepg2, 72 h
[5] = Chemical stability in phosphate buffered saline at pH 5 after 14 days; type: physicochemical; details: buffer, pH 5, 336 h
Procedure, shortened: (§2)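 Stability in PBS (pH 3, 5 and 7.4) followed over 14 days for non-metabolic degradation.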

[6] = Chemical stability in phosphate buffered saline at pH 7.4 after 14 days; type: physicochemical; details: buffer, pH 7.4, 336 h; procedure, shortened: as §2
Mus musculus [7] = test: Stability of the compound in po dosed mouse blood; type: ADME, organism-based; details: in vivo
Procedure, shortened: (§3)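 Oral gavage of compound suspensions to female Balb/c mice; blood sampled retro-orbitally at 1, 2 and 4 h (one sample per mouse) and by cardiac puncture at 48 h. Parent compound and metabolites measured by UPLC–MS; metabolite identity assigned by MS/MS against a synthesized standard.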

[8] = Chemical stability in dimethyl sulfoxide at pH 5 after 14 days; type: physicochemical; details: buffer, pH 5, 336 h; procedure, shortened: as §1
[9] = Permeability of the compound assessed as ratio of compound in acceptor chamber to amount of compound in donor chamber at pH 3 by PAMPA assay; type: ADME
[10] = Toxicity in human erythrocyte assessed as hemolysis at 10 uM after 5 hrs; type: cell-based; details: erythrocytes, read-out: Activity
Procedure, shortened: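 Human erythrocytes washed three times after spinning whole blood at 1000g for 5 min. Test compound at 10 µM final, 2% hematocrit. PBS negative control; 0.4% saponin dilution series as standard. After centrifugation, supernatant absorbance read at 414 nm and % hemolysis taken from the calibration curve. Triplicate.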

[11] = Chemical stability in dimethyl sulfoxide at pH 3 after 14 days; type: physicochemical; details: buffer, pH 3, 336 h; procedure, shortened: as §1
[12] = Half life in CD1 mouse liver microsomes by UPLC-MS analysis; type: ADME, Microsome; details: for half-life: CD1, mouse, liver microsomes
Procedure, shortened: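 CD-1 female mouse liver microsomes in 0.1 M potassium phosphate pH 7.4 with EDTA and NADPH-regenerating solutions, 37 °C, shaken. Samples at 0, 0.5, 1 and 2 h quenched with cold acetonitrile containing caffeine internal standard. UPLC–MS (SIR) read-out. Log peak-area ratio versus time gives slope; k = −2.303 × slope, t1/2 = 0.693/k.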

Trypanosoma brucei [13] = test: Antitrypanosomal activity against Trypanosoma brucei after 48 hrs; type: functional, organism-based
[14] = Chemical stability in phosphate buffered saline at pH 3 after 14 days; type: physicochemical; details: buffer, pH 3, 336 h; procedure, shortened: as §2
[15] = Aqueous solubility of compound in deionized water; type: physicochemical
Procedure, shortened: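 Aqueous solubility measured in deionized water.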

Raji = test: Cytotoxicity against human Raji cells after 72 hrs by alamar blue assay; type: cell-based
Mus musculus [16] = test: Stability of the compound in po dosed mouse blood assessed as 5-(2-cyano-6-(3,4-dichlorobenzylamino)-9H-purin-9-yl)pentanoic acid level after 1 hr; type: ADME, organism-based; details: in vivo; procedure, shortened: as §3
HEK293 = test: Cytotoxicity against human HEK293 cells after 72 hrs by alamar blue assay; type: cell-based; details: hek293, 72 h
[17] = Therapeutic index, ratio of EC50 for human cells to EC50 for Trypanosoma brucei; details: human cells versus Trypanosoma brucei, read-out: Ratio EC50
Procedure, shortened: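 Index = EC50 against the most sensitive mammalian line (HEK 293, Hep G2, BJ, Raji) divided by EC50 against T.b. brucei.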

Trypanosoma brucei [18] = test: Antitrypanosomal activity against Trypanosoma brucei 221 infected in BALB/c mouse assessed as increase of mouse survival days at 200 mg/kg, po qd for 5 days relative to control; type: functional
Procedure, shortened: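 Female Balb/C mice (10–12 weeks) infected on day 0 by IP injection of ~800 T.b. brucei 221 parasites (cultured in HMI-9 with 10% FBS and 10% Serum Plus, diluted to 8 × 10³ parasites/ml, 0.1 ml). Oral gavage of 200 mg/kg on days 0–4 in 20% ethanol/40% propylene glycol/10% PEG 400/30% PBS pH 7.4; vehicle controls. Mice were randomly assigned to groups. Parasitemia was counted by hemocytometer every third day from day 4. Survival days were recorded.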

[19] = Ratio of plasma concentration mouse at 200 mg/kg, po to EC90 for Trypanosoma brucei; type: ADME, organism-based; design: dose 200 mg/kg, route oral; details: in vivo
Mus musculus [20] = test: Toxicity in mouse assessed as decreased movement at 2 to 8 mg/kg, iv measured after 30 seconds; type: organism-based; design: dose 2-8 mg/kg, route intravenous; details: in vivo, 0.5 min
Procedure, shortened: (§4)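 Female Balb/c mice dosed by lateral tail-vein injection of solubilized compound at 2, 4 and 8 mg/kg (0.4–1.6 mg/ml solutions, 0.1 ml per 20 g). Observed by a modified Irwin functional observational battery (gait, alertness, respiration, piloerection, vasodilation, vocalization).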

[21] = Toxicity in po dosed mouse assessed as maximum tolerated dosage; type: organism-based; details: in vivo
Procedure, shortened: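 Female balb/c mice, 10–12 weeks, housed individually. Oral gavage in a four-stage escalation: vehicle, then 50, 100 and 200 mg/kg. Some groups went on to 400 and 1000 mg/kg. Dose volume 0.1 ml per 20 g. Twelve mice per compound. A modified Irwin FOB was run for 15 min after each dose and at 1–48 h (gait, alertness, respiration, piloerection, vasodilation, vocalization). Necropsy, CBC and serum chemistry were done at 48 h.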

Trypanosoma brucei [22] = test: Antitrypanosomal activity against Trypanosoma brucei 221 infected in BALB/c mouse assessed as decrease of parasitemia at 200 mg/kg, po qd for 5 days measured on day 4; type: functional, organism-based; design: dose 200 mg/kg
Procedure, shortened: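 Female Balb/C mice (10–12 weeks) infected ip on day 0 with ~800 T.b. brucei strain 221 (0.1 ml of 8 × 10³ parasites/ml in unsupplemented HMI-9; parasites grown to 10⁷/ml in supplemented HMI-9). Randomized to oral gavage of 200 mg/kg suspension or vehicle (20% ethanol/40% propylene glycol/10% PEG 400/30% PBS pH 7.4) on days 0–4. Parasitemia counted by hemocytometer in saphenous blood every third day from day 4.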

[23] = Ratio of drug level in brain to plasma in mouse at 200 mg/kg, po after 24 hrs
[24] = Cmax in mouse plasma at 50 to 1000 mg/kg, po after 1 to 4 hrs
[25] = Ratio of plasma concentration mouse at 200 mg/kg, po to EC50 for Trypanosoma brucei; type: ADME, organism-based; design: dose 200 mg/kg, route oral; details: in vivo
[26] = system: Trypanosoma brucei rhodesiense; test: Antitrypanosomal activity against Trypanosoma brucei rhodesiense STIB900 infected in NMRI mouse assessed as increase of mouse survival time at 50 to 200 mg/kg, po qd
Mus musculus [27] = test: Toxicity in mouse assessed as transient darkening of the eyes at 2 to 8 mg/kg, iv measured immediately after dosing; type: organism-based; design: dose 2-8 mg/kg, route intravenous; details: in vivo; procedure, shortened: as §4
Mus musculus [28] = test: Toxicity in mouse assessed as transient darkening of the eyes at 2 to 8 mg/kg, iv measured after 30 seconds; type: organism-based; design: dose 2-8 mg/kg, route intravenous; details: in vivo, 0.5 min; procedure, shortened: as §4
Mus musculus [29] = test: Toxicity in mouse at 200 mg/kg, po qd for 10 days; type: organism-based; design: dose 200 mg/kg, route oral; details: in vivo, 240 h
Procedure, shortened: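 Five female Balb/c mice given 200 mg/kg daily by oral gavage for 10 days and monitored to day 30. One mouse sent for CBC, serum chemistry and necropsy on day 10 and another on day 30. Functional observational battery used.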

[30] = Drug level in mouse brain at 200 mg/kg, po after 24 hrs; details: read-out: Drug uptake
[31] = Cmax in mouse plasma at 200 mg/kg, ip; type: ADME, organism-based; design: dose 200 mg/kg, route intraperitoneal
Mus musculus [32] = test: Toxicity in mouse assessed as decreased movement at 2 to 8 mg/kg, iv measured immediately after dosing; type: organism-based; design: dose 2-8 mg/kg, route intravenous; details: in vivo; procedure, shortened: as §4
[33] = Cmax in mouse plasma at 200 mg/kg, po; type: ADME, organism-based; design: dose 200 mg/kg, route oral
Procedure, shortened: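 Female Balb/c mice given oral gavage suspensions (20% ethanol/40% propylene glycol/10% PEG 400/30% PBS pH 7.4), 0.1 ml per 20 g, at 50–1000 mg/kg. Retro-orbital blood (0.1 ml, EDTA) taken from a different mouse at 1, 2, 4 h, some also at 8, 12, 24 h, plus a 48 h cardiac bleed. Plasma precipitated with 3 parts cold acetonitrile; concentration by UV/HPLC.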

Trypanosoma brucei [34] = test: Antitrypanosomal activity against Trypanosoma brucei 221 infected in BALB/c mouse assessed as decrease of parasitemia at 200 mg/kg, po qd for 5 days measured on day 6; type: functional, organism-based; design: dose 200 mg/kg
[35] = Long term solid state stability of the compound at simulated tropical condition after 30 days; type: physicochemical; details: 720 h
[36] = Cmax in mouse brain at 200 mg/kg, po

Row | half-life [1] | Stability [2] | Stability [5] | Stability [6] | Stability (Mus musculus [7]) | Stability [8] | Stability [11] | half-life [12] | EC50 (Trypanosoma brucei [13]) | Stability [14] | solubility [15] | Compound | Activity (BJ) | Activity (HepG2) | hemolysis at 5 h, 10 µM [10] | Activity (Raji) | Activity (HEK293) | selectivity ratio [17] | other results
1 | 38.3 h | Stable | Stable | Stable | Unstable | Stable | Stable | 1.08 h | 380 nM | Stable | 16.1 µM (≈ 6.53 µg/mL) | N#Cc1nc(NCc2ccc(Cl)c(Cl)c2)c2ncn(CCCCCO)c2n1 | Non-toxic | Non-toxic | 0.7% | Non-toxic | Non-toxic | > 20 | Ratio [3]: 1512; Ratio [4]: 1900; Ratio [9]: 960; Stability (Mus musculus [16]): Unstable
2 | 25.7 h | Stable | Stable | Stable | Unstable | Stable | Stable | 0.43 h | 270 nM | Stable | 1 µM (≈ 0.412 µg/mL) | Cc1cccc(C)c1-c1cccc(CNc2nc(C#N)nc3c2ncn3CCCO)c1 | Non-toxic | Non-toxic | 1.1% | Non-toxic | Non-toxic | > 20 | 
3 | 247 h |  |  |  |  |  |  | 0.74 h | 500 nM |  | 0.7 µM (≈ 0.263 µg/mL) | CCCCn1cnc2c(NCc3ccc(Cl)c(Cl)c3)nc(C#N)nc21 |  |  | 0.9% |  |  | > 20 | 

Row | Compound | half-life [1] | Stability [2] | Stability [5] | Stability [6] | Stability (Mus musculus [7]) | Stability [8] | Stability [11] | half-life [12] | EC50 (Trypanosoma brucei [13]) | Stability [14] | solubility [15] | Activity (BJ) | Activity (HepG2) | hemolysis at 5 h, 10 µM [10] | Activity (Raji) | Activity (HEK293) | selectivity ratio [17] | other results
4 | N#Cc1nc(NCc2ccc(Cl)c(Cl)c2)c2ncn(CCCC(F)(F)F)c2n1 | 177 h |  |  |  |  |  |  |  | 530 nM |  | 0.3 µM (≈ 0.129 µg/mL) |  |  | 0.4% |  |  | > 20 | Survival (Trypanosoma brucei [18]): 9.6 days; Ratio [19]: 10; Activity (Mus musculus [20]): Non-toxic; MTD [21]: 1000 mg/kg; Activity (Trypanosoma brucei [22]): inactive; Kp at 24 h [23]: 2; Cmax [24]: 6 µM; Ratio [25]: 20; Activity [26]: inactive; Activity (Mus musculus [27]): Non-toxic; Activity (Mus musculus [28]): Non-toxic; Activity (Mus musculus [29]): Non-toxic; t1/2 ([12]; mouse, microsomes): Stable; concentration at 24 h [30]: 20 µM; Tmax [31]: 4 h; Activity (Mus musculus [32]): Non-toxic; Tmax [33]: 24 h; Activity (Trypanosoma brucei [34]): inactive; Stability [35]: Stable; Tmax [36]: 4 h

— ChEMBL document CHEMBL1287760, “Optimization of purine-nitrile TbcatB inhibitors for use in vivo and evaluation of efficacy in murine models” (Bioorg Med Chem, 2010)
